Here are results for nine molecules from publication PMC3129651 (Pharmaceutical research, 2010).

Molecules are shown by their SMILES. Entries after “also recorded” stand apart in the source; their conditions may differ. Where a name gives a salt, the structure may show the parent alone. Read-outs that look alike come from different tables or passages of the source.

For series [1], the system named is OATP. Briefly: Initial uptake of 3H-E217G in suspended human hepatocytes with inhibitors. It counts as in vitro ADME. As to conditions: 3H-E217G 1μM, 20μM rifamycin SV.
The subject of series [2] is suspended human hepatocytes. Format: in vitro ADME. As to conditions: 99mTc-MEB 5μCi/mL, 20μM rifamycin SV, 200μM clonidine, 10μM desipramine, 5μM decynium 22, 10μM ketoprofen.
Series [3] has as its system suspended WT rat hepatocytes. It counts as in vitro ADME. As to conditions: 99mTc-MEB 5μCi/mL, 20μM rifamycin SV, 20μM glycyrrhizic acid, 200μM clonidine, 10μM desipramine, 5μM decynium 22, 10μM ketoprofen.
For series [4], the system named is Oatp. It counts as in vitro ADME. The conditions noted are these: suspended WT rat hepatocytes; 3H-E217G 1μM; inhibitor 20μM.
For series [5], the system named is Oct. It counts as in vitro ADME. The conditions noted are these: suspended rat hepatocytes, 14C-TEA 20μM, 20μM glycyrrhizic acid; for initial 14C-TEA uptake in the presence of inhibitor: 200μM clonidine, 10μM desipramine.
In series [6] the test system is OCT. Briefly: Initial uptake of 14C-TEA in suspended human hepatocytes with inhibitors. Format: in vitro ADME. As to conditions: 14C-TEA 20μM, 5μM decynium 22.
Series [7] deals with human sandwich-cultured hepatocytes. Briefly: 20-min efflux study in day 7 human sandwich-cultured hepatocytes. It counts as in vitro ADME.
The test system of series [8] is WT rat sandwich-cultured hepatocytes. Briefly: 20-min efflux study in day 4 WT rat sandwich-cultured hepatocytes. It counts as in vitro ADME. In a few lines:
(§1)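 Male Wistar WT or Mrp2-deficient TR⁻ rat hepatocytes were seeded on collagen I 6-well plates (~1.5 × 10^6 cells/well TR, 1.75 × 10^6 WT), overlaid with Matrigel and used on day 4. They were preloaded for 20 min at 37°C with 99mTc probe (5 μCi/mL) in standard HBSS. Efflux then ran 20 min at 37°C in standard (basolateral) or Ca2+-free HBSS (basolateral + canalicular), with 100 μM MK571, 20 μM GF120918 or 0.6% DMSO. Decay-corrected gamma counts of medium and lysate were taken, and efflux was expressed as % of preloaded mass. n=4 WT, 3 TR livers, triplicate.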

The subject of series [9] is WT sandwich-cultured rat hepatocytes. The experiment in a line: 10-min accumulation study. Format: in vitro ADME. As to conditions: 2μM GF120918; siNT- and siBcrp-infected rat SCH.
Series [10] relates to TR^− rat sandwich-cultured hepatocytes. Format: in vitro ADME. In a few lines: as §1
The conditions of series [11]: cited from earlier work.
The conditions of series [12]: rats, 0.25 mCi dose, 30 min after intravenous administration; cited from earlier work.
In series [13] the test system is suspended rat hepatocytes. The experiment in a line: Preliminary uptake time course in suspended rat hepatocytes sampling over 60min.
Series [14] deals with T1, Oat2 (Rattus norvegicus, UniProt Q5RLM2).
T1 sequence (Q5RLM2 1-535): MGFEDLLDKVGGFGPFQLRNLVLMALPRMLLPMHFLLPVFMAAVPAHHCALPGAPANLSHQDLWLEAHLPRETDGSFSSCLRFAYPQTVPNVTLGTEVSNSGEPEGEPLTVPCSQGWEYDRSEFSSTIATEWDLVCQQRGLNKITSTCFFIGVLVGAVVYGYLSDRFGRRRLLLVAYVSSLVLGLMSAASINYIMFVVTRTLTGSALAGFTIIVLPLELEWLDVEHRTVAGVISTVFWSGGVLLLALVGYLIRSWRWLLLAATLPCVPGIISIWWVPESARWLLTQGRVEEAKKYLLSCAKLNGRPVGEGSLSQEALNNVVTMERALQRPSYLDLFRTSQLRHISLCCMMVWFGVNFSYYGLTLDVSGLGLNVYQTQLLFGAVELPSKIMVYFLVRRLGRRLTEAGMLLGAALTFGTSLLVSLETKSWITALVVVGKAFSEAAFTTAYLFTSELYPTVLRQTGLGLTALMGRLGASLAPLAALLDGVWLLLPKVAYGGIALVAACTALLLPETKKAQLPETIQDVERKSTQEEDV
The experiment in a line: 3H-PAH uptake over 60 min in freshly isolated rat hepatocytes. Format: in vitro ADME. The conditions noted are these: 50μM MK571 in the incubation medium.

Series [15] has as its system OATP1B3. The conditions noted are these: inhibition of OATP1B3; cited from earlier work.
Series [16] relates to suspended rat hepatocytes.
[17] abbreviates: TR- rat SCH, 5μCi/mL, 20min preload.
[18] abbreviates: human SCH, control, 5μCi/mL, 20min preload.
The mark [19] stands for this setting: control WT rat SCH, 5μCi/mL, 20min preload.

For `CO[C@H]1/C=C/O[C@@]2(C)Oc3c(C)c(O)c4c(O)c(cc(O)c4c3C2=O)NC(=O)/C(C)=C\C=C\[C@H](C)[C@H](O)[C@@H](C)[C@@H](O)[C@@H](C)[C@H](OC(C)=O)[C@@H]1C` [rifamycin SV], the “initial 3H-E217G uptake in the presence of inhibitor” value is on record as 51.5 % of control in series [1] and 15.5 % of control in [4]. For the same molecule, the “initial 99mTc-MEB uptake in the presence of inhibitor” value in series [2] is 35.4 % of control; in [3], 20.7 % of control.
As to `CC1(C)[C@@H](O[C@H]2O[C@H](C(=O)O)[C@@H](O)[C@H](O)[C@H]2O[C@@H]2O[C@H](C(=O)O)[C@@H](O)[C@H](O)[C@H]2O)CC[C@]2(C)[C@H]3C(=O)C=C4[C@@H]5C[C@@](C)(C(=O)O)CC[C@]5(C)CC[C@@]4(C)[C@]3(C)CC[C@@H]12` [glycyrrhizic acid], the “initial 99mTc-MEB uptake in the presence of inhibitor” value in series [3] is 39.5 % of control. Besides, in series [5], the “reduction of 14C-TEA uptake compared to control” value turned out to be 62.1% and the “initial 14C-TEA uptake in the presence of inhibitor” value is on record as 37.9 % of control. For the same molecule, in series [4], the “initial 3H-E217G uptake in the presence of inhibitor” value was 23.8 % of control.
Consider `CCN1/C(=C/c2ccc3ccccc3[n+]2CC)C=Cc2ccccc21.[I-]` [decynium 22], for which the “initial 14C-TEA uptake in the presence of inhibitor” value in [6] was 54.2 % of control. Further, the “initial 99mTc-MEB uptake in the presence of inhibitor” value in series [2] and in series [3] was “marginal effects” each time.
In the case of `COc1cc2c(cc1OC)CN(CCc1ccc(NC(=O)c3cccc4c(=O)c5cccc(OC)c5[nH]c34)cc1)CC2` [GF120918, N-(4-[2-(1,2,3,4-tetrahydro-6,7-dimethoxy-2-isoquinolinyl)ethyl]-phenyl)-9,10-dihydro-5-methoxy-9-oxo-4-acridine carboxamide], in [7] (human SCH, GF120918 20μM), the “decrease of 99mTc-MIBI basolateral efflux” value is on record as ~ 2.9 fold and the “decrease of 99mTc-MIBI canalicular efflux” value is reported as 2.1 fold. Besides, in series [8] (rat SCH, GF120918 20μM), the “decrease of 99mTc-MIBI basolateral efflux” value is ~ 2.3 fold and the “decrease of 99mTc-MIBI canalicular efflux” value amounted to 1.5 fold. Further, in series [9], the “effect on 99mTc-MIBI BEI and in vitro Clbiliary (biliary excretion)” value was “ablated; also recorded: inhibited completely”; the “increase in hepatocellular accumulation (cells only) of 99mTc-MIBI” value is on record as ~ 2 fold.
As for `Cc1cc(C)c(NC(=O)CN(CC(=O)[O-])CC(=O)[O-])c(C)c1Br.Cc1cc(C)c(NC(=O)CN(CC(=O)[O-])CC(=O)[O-])c(C)c1Br.[99Tc+4]` [^99mTc-MEB, ^99mTechnetium-mebrofenin], the “basolateral efflux over 20 min” value in [10] (setting [17]) is 31.8±6.2 % of total preloaded mass; in series [7] (setting [18]) it was 16.7±0.6 % of total preloaded mass; in series [8] (setting [19]), 25.0±6.7 % of total preloaded mass. The “canalicular efflux over 20 min” value in [10] (setting [17]) is “negligible; also recorded: completely ablated”; in [7] (setting [18]), 45.8±8.6 % of total preloaded mass; in [8] (setting [19]), 15.3±5.7 % of total preloaded mass. The “hepatocellular content in cell lysate at the end of the 20-min efflux experiment, Rat TR-” value in [10] (day 4 TR- rat SCH, n=3) is reported as 78.8 ± 13.2% of the total substrate mass preloaded. Besides, the “dose recovered in bile” value in series [11] (2.3mCi dose intravenously, healthy human subjects, within 180 min) is reported as ~ 84%. For the same molecule, in series [11] (after 24 hours in humans), the “dose recovered in urine” value is ~ 1.5 % of the dose. For the same molecule, the “dose taken up by the liver” value in series [11] (humans) was “More than 98%”. Further, the hepatic excretion half-life in series [11] (humans) is recorded as 16 min. Moreover, the “dose recovered in the liver” value in series [12] is recorded as ~ 95%. In addition, the “canalicular efflux, human compared to rat SCH” value in series [7] (20-min efflux) is ~ 3 fold. The “hepatocellular content in cell lysate at the end of the 20-min efflux experiment, Human Inhibitor” value in [7] (day 7 human SCH, Inhibitor = 100μM MK571 for 99mTc-MEB and 20μM GF120918 for 99mTc-MIBI) is on record as 27.7 ± 0.4% of the total substrate mass preloaded. For the same molecule, the “fraction of basolateral efflux” value in series [7] (human SCH) was 26.7 % of total efflux; in [8] (rat SCH), 62.0 % of total efflux. Moreover, the “fraction of canalicular efflux” value in [7] (human SCH) is recorded as 73.3 % of total efflux; in [8] (rat SCH), 38.0 % of total efflux. Besides, the total efflux in series [7] (human SCH, 20-min efflux study design) amounted to 62.4±8.0%; in [8] (rat SCH, 20-min efflux study design), 40.3±5.4%. Also, the “hepatocellular content in cell lysate at the end of the 20-min efflux experiment, Rat Inhibitor” value in series [8] (day 4 WT rat SCH, Inhibitor = 100μM MK571 for 99mTc-MEB and 20μM GF120918 for 99mTc-MIBI) is recorded as 63.4 ± 4.8% of the total substrate mass preloaded. Also, in series [13], the “linear range of uptake” value came to 1.5 min.
As a reminder, the Ki is a measure of affinity in units of concentration, obtained from inhibition or displacement. On to `CN(C)C(=O)CCSC(SCCC(=O)O)c1cccc(/C=C/c2ccc3ccc(Cl)cc3n2)c1` (stereo not shown) [MK571, MK-571 sodium salt], for which the “effect of inhibitor on 3H-PAH uptake” value in series [14] is “not significantly influenced”. In [15], the Ki is 600 nM.
Regarding `C[C@]12CC[C@@H]3c4ccc(O)cc4CC[C@H]3[C@@H]1CC[C@@H]2O[C@@H]1O[C@H](C(=O)O)[C@@H](O)[C@H](O)[C@H]1O` [^3H-E217G, Estradiol-17-β-D-glucuronide], the “linear range of uptake” value in series [16] is 2.5 min.
For `CC[N+](CC)(CC)CC` [^14C-TEA, tetraethylammonium], the “linear range of uptake” value in series [13] worked out at 5 min.
`Clc1cccc(Cl)c1N=C1NCCN1` [clonidine]: the “initial 99mTc-MEB uptake in the presence of inhibitor” value in series [2] and in series [3] was “marginal effects” in each case. In series [5], the “initial 14C-TEA uptake in the presence of inhibitor” value is given as 23.7 % of control.
